For 37 compounds, Activity, GI50 and RatioGI50 results are on record in ChEMBL document CHEMBL1154748, “4-Pyridylanilinothiazoles that selectively target von Hippel-Lindau deficient renal cell carcinoma cells by inducing autophagic cell death” (2010).

Calls of active or inactive are those of the source. The rule behind the calls is not given here.

What is called GI50 is the concentration giving 50% growth inhibition.

For one assay, the system named is RCC4. Briefly: Induction of autophagy in VHL-null human RCC4 cells assessed as intracytoplasmic vacuoles at 5 uM after 24 h.
A short description of assay [1]: Growth inhibition of VHL-null human RCC4 cells after 4 days by XTT assay. The note with it: RCC4, 96 h. Format: functional. The gist of the method:
(§1)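 XTT read-out: 5000 cells/well plated, vehicle or drug added next day, 4-day exposure. Then phenol red-free medium with 0.3 mg/mL XTT, 20% FCS and 2.65 μg/mL N-methyldibenzopyrazine methyl sulfate, 1-2 h at 37 °C, absorbance at 450 nm. GI50 by linear interpolation; single determinations in triplicate. Ratio is the intraexperiment RCC4-VHL GI50 / RCC4 GI50.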
A general note: Formazan colour is commonly taken as a measure of viable cells.

Assay [2] is described as follows: Ratio of IC50 for human RCC4-VHL cells to IC50 for VHL-null human RCC4 cells. The assay is classed as functional. The method, boiled down: as §1

Take `COCC#Cc1cnccc1-c1csc(Nc2cccc(C)c2)n1`: the outcome with RCC4 was Active. The compound further registered a GI50 in assay [1] of 0.62 µM. For the same compound, the RatioGI50 in assay [2] is recorded as 45.
Taken in the same sequence, the figures for `Cc1cccc(Nc2nc(-c3ccncc3C#CCO)cs2)c1` were “Active”, 0.24 µM and 11.9.
For the compound `Cc1cccc(Nc2nc(Cc3ccncc3)cs2)c1`, in assay [1], the GI50 came to 20.3 µM. Further, the RatioGI50 in assay [2] was found to be 24.4.
With `Cc1cccc(Nc2nc(-c3ccnc(Cl)c3)cs2)c1`, in assay [1], the GI50 came out at 2.2 µM. Moreover, the RatioGI50 in assay [2] is listed as 3.8.
The matching figures for `OCc1sc(Nc2ccc3c(c2)CCC3)nc1-c1ccncc1`: 6.8 µM and 1.4.
With `Cc1cccc(Nc2nc(-c3ccncc3CCCO)cs2)c1`, in assay [1], it took 6.8 µM to inhibit growth by half (GI50). Further, the RatioGI50 in assay [2] is given as >5.9.
The matching figures for `Clc1cccc(Nc2nc(-c3ccncc3)cs2)c1`: 3 µM and 5.
The matching figures for `Cc1cc(Nc2nc(-c3ccncc3)cs2)ccc1O`: 70 µM and 2.3.
The matching figures for `Cc1cccc(Nc2nc(-c3ccnc(F)c3)cs2)c1`: 4.5 µM and >8.9.
Take `Cc1cccc(Nc2nc(-c3ccncc3)c(C(N)=O)s2)c1`: it took 19.2 µM to inhibit growth in assay [1] by half (GI50). In addition, the RatioGI50 in assay [2] is >2.
On to `Cc1cccc(Nc2nc(-c3ccncc3Cl)cs2)c1`, for which the result in the assay with RCC4 was Active. For the same compound, in assay [1], growth was halved (GI50) at 2.9 µM. Moreover, the RatioGI50 in assay [2] is >13.8.
In assay [1], `Clc1ccc(Nc2nc(-c3ccncc3)cs2)cc1` showed a GI50 of 38 µM. Moreover, in assay [2], the RatioGI50 is given as >2.
Taken in the same sequence, the figures for `CN(C)CCOc1ccc(Nc2nc(-c3ccncc3)cs2)cc1` were 60 µM and 1.3.
Taken in the same sequence, the figures for `OCc1sc(Nc2ccccc2)nc1-c1ccncc1` were 30 µM and >1.3.
Taken in the same sequence, the figures for `Fc1ccc(Nc2nc(-c3ccncc3)cs2)cc1` were 6 µM and >7.
`CCc1cnccc1-c1csc(Nc2cccc(C)c2)n1`: the GI50 in assay [1] amounted to 6.2 µM. In addition, the RatioGI50 in assay [2] was 2.8.
The matching figures for `COc1cc(-c2csc(Nc3cccc(C)c3)n2)ccn1`: 28.7 µM and 1.2.
The matching figures for `Cc1cccc(Nc2nc(-c3ccncc3)c(CO)s2)c1`: 7 µM and 2.4.
Taken in the same sequence, the figures for `CCN(c1cccc(C)c1)c1nc(-c2ccncc2)cs1` were 40 µM and 0.6.
`Cc1cccc(Nc2nc(-c3ccnc(Br)c3)cs2)c1`: in assay [1], the GI50 came out at 2 µM. For the same compound, the RatioGI50 in assay [2] was 4.3.
Taken in the same sequence, the figures for `Cc1ccc(Nc2nc(-c3ccncc3)cs2)cc1` were 2.5 µM and 20.
As for `Cc1cccc(Nc2nc(-c3ccncc3)c(CN(C)C)s2)c1`, in assay [1], growth was halved (GI50) at 16 µM. Besides, in assay [2], the RatioGI50 amounted to 2.3.
Taken in the same sequence, the figures for `COc1ccccc1Nc1nc(-c2ccncc2)cs1` were 33.4 µM and >1.2.
Taken in the same sequence, the figures for `Cc1cccc(Nc2nc(-c3ccncc3)c(CN3CCCCC3)s2)c1` were 13 µM and 1.9.
`Brc1cccc(Nc2nc(-c3ccncc3)cs2)c1`: in assay [1], growth was halved (GI50) at 12.4 µM. For the same compound, in assay [2], the RatioGI50 is recorded as >3.2.
Take `c1cc(-c2csc(Nc3ccc4c(c3)CCC4)n2)ccn1`: the result in the assay on RCC4 was Active. The same compound displayed a GI50 in assay [1] of 2 µM. The RatioGI50 in assay [2] was 10.
`Cc1cccc(Nc2nc(-c3ccncc3)c(CCCN3CCOCC3)s2)c1`: in assay [1], halving of growth (GI50) required 5.8 µM. Moreover, in assay [2], the RatioGI50 is recorded as 1.6.
The matching figures for `Cc1cccc(N(C)c2nc(-c3ccncc3)cs2)c1`: 28 µM and 0.6.
`CC(=O)c1ccc(-c2cnccc2-c2csc(Nc3cccc(C)c3)n2)cc1` had a GI50 in assay [1] of 3.9 µM. Besides, the RatioGI50 in assay [2] is 9.
Take `Cc1sc(Nc2ccc3c(c2)CCC3)nc1-c1ccncc1`: the GI50 in assay [1] is 12 µM. For the same compound, the RatioGI50 in assay [2] came out at 1.5.
Taken in the same sequence, the figures for `Cc1cccc(Nc2nc(-c3ccncc3)c(C)s2)c1` were 10 µM and >4.
Regarding `Cc1cccc(Nc2nc(-c3ccncc3Br)cs2)c1`, in assay [1], the GI50 amounted to 3.9 µM. Further, in assay [2], the RatioGI50 was >10.
The matching figures for `Oc1ccc(Nc2nc(-c3ccncc3)cs2)cc1`: 5.3 µM and 8.
Taken in the same sequence, the figures for `Cc1cccc(Nc2nc(-c3ccnc(CCCO)c3)cs2)c1` were 5.2 µM and >7.7.
In assay [1], `CCN(CC)Cc1sc(Nc2cccc(C)c2)nc1-c1ccncc1` showed a GI50 of 13 µM. Also, the RatioGI50 in assay [2] worked out at 1.4.
Taken in the same sequence, the figures for `Oc1ccccc1Nc1nc(-c2ccncc2)cs1` were 12.8 µM and >3.1.
Take `Cc1cccc(Nc2nc(-c3ccncc3)c(C(=O)N(C)C)s2)c1`: in assay [1], growth was halved (GI50) at 16 µM. Also, the RatioGI50 in assay [2] was >2.5.
